Columns and labels:
Conditions in all cases: stereoisomer not certain
OR4D6 (Homo sapiens) = OR4D6 (Homo sapiens) (UniProt Q8NGJ1)
In short: (§1)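 Assay methods differ from source to source, frequently being transient luciferase assays in mammalian cell lines. For each receptor–molecule pair, the label responsive (active) applies when the original authors judged the measured signal statistically different from baseline, and non-responsive (inactive) applies otherwise.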

OR4D9 (Homo sapiens) = OR4D9 (Homo sapiens) (UniProt Q8NGE8)
In short: as §1

OR4E1 (Homo sapiens) = OR4E1 (Homo sapiens) (UniProt P0C645)
In short: as §1

OR4E2 (Homo sapiens) = OR4E2 (Homo sapiens) (UniProt Q8NGC2)
In short: as §1

OR4F15 (Homo sapiens) = OR4F15 (Homo sapiens) (UniProt Q8NGB8)
In short: as §1

OR4F17 (Homo sapiens) = OR4F17 (Homo sapiens) (UniProt Q8NGA8)
In short: as §1

OR4F21 (Homo sapiens) = OR4F21 (Homo sapiens) (UniProt O95013)
In short: as §1

OR4D6 = tested on: OR4D6
In short: as §1

OR4E2 A119T = tested on: OR4E2 A119T
In short: as §1

OR4E2 = tested on: OR4E2
In short: as §1

Measured: odorant receptor agonist call

Sequence of OR4F17 (Homo sapiens) (Q8NGA8 whole entry): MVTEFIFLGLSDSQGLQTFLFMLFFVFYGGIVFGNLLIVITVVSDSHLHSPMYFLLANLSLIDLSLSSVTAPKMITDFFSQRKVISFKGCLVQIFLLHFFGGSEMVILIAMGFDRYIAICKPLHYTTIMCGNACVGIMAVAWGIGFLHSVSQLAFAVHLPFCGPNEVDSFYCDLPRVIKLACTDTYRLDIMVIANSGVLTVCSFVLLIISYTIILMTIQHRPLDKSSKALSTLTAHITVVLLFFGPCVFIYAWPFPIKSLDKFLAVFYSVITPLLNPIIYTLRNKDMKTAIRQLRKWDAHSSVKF
Sequence of OR4E2 (Homo sapiens) (Q8NGC2 whole entry): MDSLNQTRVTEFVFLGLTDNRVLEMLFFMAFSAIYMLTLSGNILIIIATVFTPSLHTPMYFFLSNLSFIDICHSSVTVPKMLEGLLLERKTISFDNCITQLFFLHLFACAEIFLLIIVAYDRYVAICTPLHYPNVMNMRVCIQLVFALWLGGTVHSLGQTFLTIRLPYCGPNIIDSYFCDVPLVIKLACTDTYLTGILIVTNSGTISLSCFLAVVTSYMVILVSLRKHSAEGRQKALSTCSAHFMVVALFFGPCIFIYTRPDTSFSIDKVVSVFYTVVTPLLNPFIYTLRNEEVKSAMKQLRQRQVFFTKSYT
Sequence of OR4F15 (Homo sapiens) (Q8NGB8 whole entry): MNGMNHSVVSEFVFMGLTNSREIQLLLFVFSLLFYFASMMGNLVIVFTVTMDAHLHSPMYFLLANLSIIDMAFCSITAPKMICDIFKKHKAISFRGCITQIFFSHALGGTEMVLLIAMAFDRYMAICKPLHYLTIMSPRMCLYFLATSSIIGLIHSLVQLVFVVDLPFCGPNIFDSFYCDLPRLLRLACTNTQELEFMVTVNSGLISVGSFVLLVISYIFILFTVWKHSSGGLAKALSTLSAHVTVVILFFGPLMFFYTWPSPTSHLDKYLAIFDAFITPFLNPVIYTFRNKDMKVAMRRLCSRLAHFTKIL
Sequence of OR4D6 (Homo sapiens) (Q8NGJ1 whole entry): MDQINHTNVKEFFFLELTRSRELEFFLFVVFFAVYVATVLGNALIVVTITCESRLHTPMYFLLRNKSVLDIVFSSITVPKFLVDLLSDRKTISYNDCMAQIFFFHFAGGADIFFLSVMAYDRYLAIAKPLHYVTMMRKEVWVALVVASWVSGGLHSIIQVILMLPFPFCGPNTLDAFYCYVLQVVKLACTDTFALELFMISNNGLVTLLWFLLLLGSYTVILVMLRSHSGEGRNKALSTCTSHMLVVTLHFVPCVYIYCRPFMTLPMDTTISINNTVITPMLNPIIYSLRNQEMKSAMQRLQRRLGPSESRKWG
Sequence of OR4F21 (Homo sapiens) (O95013 whole entry): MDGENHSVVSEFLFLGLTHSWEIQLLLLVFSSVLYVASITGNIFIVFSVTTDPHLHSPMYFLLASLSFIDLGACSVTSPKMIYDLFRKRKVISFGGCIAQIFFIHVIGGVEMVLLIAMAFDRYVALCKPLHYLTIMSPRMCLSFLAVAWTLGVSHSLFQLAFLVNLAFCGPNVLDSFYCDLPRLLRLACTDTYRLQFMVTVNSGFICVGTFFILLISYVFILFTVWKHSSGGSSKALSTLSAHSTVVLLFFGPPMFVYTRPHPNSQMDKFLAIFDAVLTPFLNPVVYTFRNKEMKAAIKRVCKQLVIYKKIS
Sequence of OR4D9 (Homo sapiens) (Q8NGE8 whole entry): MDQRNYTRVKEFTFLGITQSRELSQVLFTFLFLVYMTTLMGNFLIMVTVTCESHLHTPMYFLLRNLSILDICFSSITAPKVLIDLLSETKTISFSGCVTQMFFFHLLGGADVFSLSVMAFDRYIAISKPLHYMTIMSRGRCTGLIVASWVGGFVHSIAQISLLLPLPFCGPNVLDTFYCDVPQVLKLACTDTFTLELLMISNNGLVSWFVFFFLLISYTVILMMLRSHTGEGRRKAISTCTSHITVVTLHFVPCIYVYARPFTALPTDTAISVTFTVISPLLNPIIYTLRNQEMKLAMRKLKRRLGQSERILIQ
Sequence of OR4D6 (as listed by the source): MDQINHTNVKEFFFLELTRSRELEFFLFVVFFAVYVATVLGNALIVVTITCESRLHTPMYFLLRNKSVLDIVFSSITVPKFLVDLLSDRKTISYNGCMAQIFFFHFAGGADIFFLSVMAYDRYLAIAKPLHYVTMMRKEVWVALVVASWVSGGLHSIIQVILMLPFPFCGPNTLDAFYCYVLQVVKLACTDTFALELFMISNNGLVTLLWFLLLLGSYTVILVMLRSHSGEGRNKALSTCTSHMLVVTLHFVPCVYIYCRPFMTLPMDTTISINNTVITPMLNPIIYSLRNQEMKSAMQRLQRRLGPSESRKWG
Sequence of OR4E2 A119T (as listed by the source, stated change not applied): as the sequence (Q8NGC2 whole entry) above, with V118M, A119T, Q234R counted along it
Sequence of OR4E2 (as listed by the source): as the sequence (Q8NGC2 whole entry) above, with V118M, Q234R counted along it
Sequence of OR4E1 (Homo sapiens) (P0C645 whole entry): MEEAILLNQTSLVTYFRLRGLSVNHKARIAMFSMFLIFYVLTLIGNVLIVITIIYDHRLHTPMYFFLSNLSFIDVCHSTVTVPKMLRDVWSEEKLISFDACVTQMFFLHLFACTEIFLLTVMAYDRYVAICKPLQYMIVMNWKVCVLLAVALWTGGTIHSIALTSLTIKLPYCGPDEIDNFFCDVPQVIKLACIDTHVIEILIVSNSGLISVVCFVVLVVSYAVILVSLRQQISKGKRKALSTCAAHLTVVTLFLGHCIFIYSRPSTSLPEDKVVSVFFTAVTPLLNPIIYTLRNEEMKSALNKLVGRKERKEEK

Cc1c([N+](=O)[O-])c(C)c([N+](=O)[O-])c(C(C)(C)C)c1[N+](=O)[O-]
not listed: OR4D6 | OR4E2 A119T | OR4E2
inactive: all other assays above

C=CCOC(=O)Cc1ccccc1
not listed: OR4E1 (Homo sapiens)
inactive: all other assays above
